ChEMBL document CHEMBL3286357, “Design, synthesis and pharmacological evaluation of novel substituted quinoline-2-carboxamide derivatives as human dihydroorotate dehydrogenase (hDHODH) inhibitors and anticancer agents” (Eur J Med Chem, 2014)

What was measured:
[1] = Retention time of compound by HPLC analysis; assay type: physicochemical
A-375 [2] = test: Antiproliferative activity against human A375 cells at 0.01 ug/ml for 24 hrs by MTT assay; assay type: functional; conditions: A-375, 24 h
Method in brief: (§1)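 HEP-3B or A-375 cells were grown in DMEM with 10% FBS, 5% HBSS, penicillin, streptomycin and amphotericin B at 37 C and 5% CO2. Cells were seeded at 2 × 10^4 per well and preincubated for 24 h. They were then exposed to ten 1:3 serial dilutions from a top concentration of 100, made from 2% DMSO stocks. MTT was added for 3 h, formazan was dissolved in DMSO, and A550 was read. Wells were run in triplicate across three independent experiments. IC50 came from dose-response curves.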

A-375 [3] = test: Antiproliferative activity against human A375 cells at 0.02 ug/ml for 24 hrs by MTT assay; assay type: functional; conditions: A-375, 24 h; method in brief: as §1
A-375 [4] = test: Antiproliferative activity against human A375 cells at 0.05 ug/ml for 24 hrs by MTT assay; assay type: functional; conditions: A-375, 24 h; method in brief: as §1
A-375 [5] = test: Antiproliferative activity against human A375 cells at 0.14 ug/ml for 24 hrs by MTT assay; assay type: functional; conditions: A-375, 24 h; method in brief: as §1
A-375 [6] = test: Antiproliferative activity against human A375 cells at 0.41 ug/ml for 24 hrs by MTT assay; assay type: functional; conditions: A-375, 24 h; method in brief: as §1
A-375 [7] = test: Antiproliferative activity against human A375 cells at 1.23 ug/ml for 24 hrs by MTT assay; assay type: functional; conditions: A-375, 24 h; method in brief: as §1
A-375 [8] = test: Antiproliferative activity against human A375 cells at 3.7 ug/ml for 24 hrs by MTT assay; assay type: functional; conditions: A-375, 24 h; method in brief: as §1
A-375 [9] = test: Antiproliferative activity against human A375 cells at 11.11 ug/ml for 24 hrs by MTT assay; assay type: functional; conditions: A-375, 24 h; method in brief: as §1
A-375 [10] = test: Antiproliferative activity against human A375 cells at 33.33 ug/ml for 24 hrs by MTT assay; assay type: functional; conditions: A-375, 24 h; method in brief: as §1
A-375 [11] = test: Antiproliferative activity against human A375 cells at 100 ug/ml for 24 hrs by MTT assay; assay type: functional; conditions: A-375, 24 h; method in brief: as §1
[12] = Antiproliferative activity against human Hep3B cells at 0.01 ug/ml for 24 hrs by MTT assay; assay type: functional, Hep 3B2; method in brief: as §1
[13] = Antiproliferative activity against human Hep3B cells at 0.02 ug/ml for 24 hrs by MTT assay; assay type: functional, Hep 3B2; method in brief: as §1
[14] = Antiproliferative activity against human Hep3B cells at 0.05 ug/ml for 24 hrs by MTT assay; assay type: functional, Hep 3B2; method in brief: as §1
[15] = Antiproliferative activity against human Hep3B cells at 0.14 ug/ml for 24 hrs by MTT assay; assay type: functional, Hep 3B2; method in brief: as §1
[16] = Antiproliferative activity against human Hep3B cells at 0.41 ug/ml for 24 hrs by MTT assay; assay type: functional, Hep 3B2; method in brief: as §1
[17] = Antiproliferative activity against human Hep3B cells at 1.23 ug/ml for 24 hrs by MTT assay; assay type: functional, Hep 3B2; method in brief: as §1
[18] = Antiproliferative activity against human Hep3B cells at 3.7 ug/ml for 24 hrs by MTT assay; assay type: functional, Hep 3B2; method in brief: as §1
[19] = Antiproliferative activity against human Hep3B cells at 11.11 ug/ml for 24 hrs by MTT assay; assay type: functional, Hep 3B2; method in brief: as §1
[20] = Antiproliferative activity against human Hep3B cells at 33.33 ug/ml for 24 hrs by MTT assay; assay type: functional, Hep 3B2; method in brief: as §1
[21] = Antiproliferative activity against human Hep3B cells at 100 ug/ml for 24 hrs by MTT assay; assay type: functional, Hep 3B2; method in brief: as §1
A-375 (human melanoma) = test: Antiproliferative activity against human A375 cells for 24 hrs by MTT assay; conditions: A-375, 24 h
HEP-3B (human hepatoma) = test: Antiproliferative activity against human Hep3B cells for 24 hrs by MTT assay
[22] = target: Dihydroorotate dehydrogenase (quinone), mitochondrial (Homo sapiens, UniProt Q02127); test: Inhibition of recombinant human DHODH activity after 20 mins by DCIP dye based colorimetric analysis in presence of 1 mM L-dihydroorotate and 0.1 mM CqD
Sequence of Dihydroorotate dehydrogenase (quinone), mitochondrial (Q02127 whole entry): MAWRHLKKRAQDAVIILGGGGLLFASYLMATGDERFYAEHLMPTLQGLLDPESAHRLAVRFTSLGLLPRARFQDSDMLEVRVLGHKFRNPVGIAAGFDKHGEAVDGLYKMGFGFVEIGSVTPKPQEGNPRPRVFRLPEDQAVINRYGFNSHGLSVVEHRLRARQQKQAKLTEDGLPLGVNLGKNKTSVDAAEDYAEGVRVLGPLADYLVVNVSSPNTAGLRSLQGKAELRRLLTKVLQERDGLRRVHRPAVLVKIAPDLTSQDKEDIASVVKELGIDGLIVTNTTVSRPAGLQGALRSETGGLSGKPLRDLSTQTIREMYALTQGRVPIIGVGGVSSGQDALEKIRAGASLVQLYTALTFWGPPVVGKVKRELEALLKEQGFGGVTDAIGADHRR

Cc1c(C(=O)Nc2c(F)cc(-c3cccc(F)c3)cc2F)nc2ccc(F)cc2c1C(=O)O
Retention_time [1]: 7.2 min | inhibition at 0.01 µg/mL (A-375 [2]): -0.56% | inhibition at 0.02 µg/mL (A-375 [3]): -0.22% | inhibition at 0.05 µg/mL (A-375 [4]): 0.37% | inhibition at 0.14 µg/mL (A-375 [5]): 1.05% | inhibition at 0.41 µg/mL (A-375 [6]): 3.02% | inhibition at 1.23 µg/mL (A-375 [7]): 16.3% | inhibition at 3.7 µg/mL (A-375 [8]): 24.5% | inhibition at 11.11 µg/mL (A-375 [9]): 36.2% | inhibition at 33.33 µg/mL (A-375 [10]): 41.3% | inhibition at 100 µg/mL (A-375 [11]): 64.3% | inhibition at 0.01 µg/mL [12]: -0.35% | inhibition at 0.02 µg/mL [13]: -0.13% | inhibition at 0.05 µg/mL [14]: 0.05% | inhibition at 0.14 µg/mL [15]: 0.65% | inhibition at 0.41 µg/mL [16]: 1.06% | inhibition at 1.23 µg/mL [17]: 2.45% | inhibition at 3.7 µg/mL [18]: 11.2% | inhibition at 11.11 µg/mL [19]: 26.3% | inhibition at 33.33 µg/mL [20]: 34.3% | inhibition at 100 µg/mL [21]: 65.2% | IC50 (A-375 (human melanoma)): 14.7 µM | IC50 (HEP-3B (human hepatoma)): 81.9 µM | IC50 [22]: 4.58 µM

COc1ccc2nc(C(=O)Nc3ccc(-c4ccccc4)cc3)c(C)c(C(=O)O)c2c1
Retention_time [1]: 7.4 min | inhibition at 0.01 µg/mL (A-375 [2]): 0.35% | inhibition at 0.02 µg/mL (A-375 [3]): 0.68% | inhibition at 0.05 µg/mL (A-375 [4]): 1.26% | inhibition at 0.14 µg/mL (A-375 [5]): 3.65% | inhibition at 0.41 µg/mL (A-375 [6]): 11.3% | inhibition at 1.23 µg/mL (A-375 [7]): 21.3% | inhibition at 3.7 µg/mL (A-375 [8]): 33.6% | inhibition at 11.11 µg/mL (A-375 [9]): 47.9% | inhibition at 33.33 µg/mL (A-375 [10]): 58.3% | inhibition at 100 µg/mL (A-375 [11]): 70.2% | inhibition at 0.01 µg/mL [12]: -0.12% | inhibition at 0.02 µg/mL [13]: 0.05% | inhibition at 0.05 µg/mL [14]: 0.65% | inhibition at 0.14 µg/mL [15]: 2.01% | inhibition at 0.41 µg/mL [16]: 5.31% | inhibition at 1.23 µg/mL [17]: 11.2% | inhibition at 3.7 µg/mL [18]: 19.4% | inhibition at 11.11 µg/mL [19]: 28.3% | inhibition at 33.33 µg/mL [20]: 33.6% | inhibition at 100 µg/mL [21]: 72.5% | IC50 (A-375 (human melanoma)): 9.43 µM | IC50 (HEP-3B (human hepatoma)): > 100 µM | IC50 [22]: 1.09 µM
